Results taken from PMC12949657 (Journal of medicinal chemistry, 2024).
Values after ≈ are worked out from the molar mass of the structure shown.

Assays:
[1] = Mouse snapshot 5 h PK study; type: in vivo; settings: female, CD-1, mouse, plasma, po, 25 mg/kg
Procedure, shortened: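 Two female CD-1 mice received a single oral 25 mg/kg dose in 5% DMA/60% PEG300/35% D5W. Blood was collected into K2EDTA pre-dose and at 0.5, 1, 3 and 5 h, kept on ice, and spun to plasma stored at −80 °C. Quantitation was by LC-MS/MS against plasma standard curves (1/x² weighting) after acetonitrile/methanol precipitation with verapamil internal standard. AUC was calculated by trapezoidal integration.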

[2] = tested on: Enterococcus faecium NCTC 7171 (ATCC 19434); experiment: Antibacterial growth inhibition; type: cell-based; settings: ATCC19434|NCTC7171, read-out: E. faecium MIC
[3] = Mouse plasma protein binding; type: in vitro ADME
[4] = Mouse dose tolerability/proportionality study; type: in vivo
[5] = biological target: T1, CYP1A2 (Homo sapiens, UniProt P05177); experiment: Human cytochrome P450 inhibition assay, 1A2; type: in vitro ADME; settings: human liver microsomes, 0 – 50 μM
T1 sequence (P05177 1-516): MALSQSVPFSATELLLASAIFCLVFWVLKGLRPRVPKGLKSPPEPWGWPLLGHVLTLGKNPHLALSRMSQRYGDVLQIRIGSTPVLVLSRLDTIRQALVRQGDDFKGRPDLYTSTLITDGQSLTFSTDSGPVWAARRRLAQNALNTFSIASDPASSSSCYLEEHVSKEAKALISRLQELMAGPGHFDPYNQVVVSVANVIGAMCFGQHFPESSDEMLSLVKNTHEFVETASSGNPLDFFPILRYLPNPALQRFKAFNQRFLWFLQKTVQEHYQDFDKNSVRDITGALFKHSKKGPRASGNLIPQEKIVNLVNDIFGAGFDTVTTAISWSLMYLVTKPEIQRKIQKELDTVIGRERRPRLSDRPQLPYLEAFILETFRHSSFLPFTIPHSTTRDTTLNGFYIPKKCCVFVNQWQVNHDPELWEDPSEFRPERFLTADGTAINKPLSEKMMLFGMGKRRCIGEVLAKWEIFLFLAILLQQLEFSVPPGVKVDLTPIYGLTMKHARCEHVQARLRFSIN

[6] = biological target: CYP2D6 (Homo sapiens, UniProt P10635); experiment: Human cytochrome P450 inhibition assay, 2D6; type: in vitro ADME; settings: human liver microsomes, 0 – 50 μM
[7] = Human plasma protein binding; type: in vitro ADME
[8] = tested on: Klebsiella pneumoniae; experiment: MIC assay, K. pneumoniae; type: cell-based
[9] = biological target: CYP3A4 (Homo sapiens, UniProt P08684); experiment: Human cytochrome P450 inhibition assay, 3A4; type: in vitro ADME; settings: human liver microsomes, 0 – 50 μM
[10] = tested on: Acinetobacter baumannii; experiment: MIC assay, A. baumannii; type: cell-based
[11] = biological target: CYP2C9 (Homo sapiens, UniProt P11712); experiment: Human cytochrome P450 inhibition assay, 2C9; type: in vitro ADME; settings: human liver microsomes, 0 – 50 μM
[12] = tested on: E. faecium EN 2966; experiment: MIC assay, vancomycin-resistant E. faecium EN 2966; type: cell-based, Enterococcus faecium
[13] = tested on: E. faecium NCTC 7171; experiment: Griess assay for intrabacterial NO release; type: cell-based, Enterococcus faecium; settings: 100 μM, 24 h and 48 h
Procedure, shortened: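 E. faecium NCTC 7171 was started from a single colony in Mueller-Hinton medium and grown to OD600 0.4. The culture was split into untreated, test compound (100 μM) and DEA-NONOate (100 μM) batches. At 24 h and 48 h, samples were centrifuged and supernatants mixed with fresh Griess reagent for 30 min at rt. A548 was read, and nitrite was estimated against sodium nitrite standards (50–0.78 μM, 2-fold, in Mueller-Hinton).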

[14] = tested on: E. faecium NCTC 7171; experiment: Minimum bactericidal concentration; type: cell-based; settings: Enterococcus faecium, NCTC7171, read-out: minimal bactericidal concentration (MBC)
Procedure, shortened: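 MBC was taken from the broth microdilution MIC plate. Mid-log E. faecium (OD600 0.2–0.3) was diluted 1:1000 into cation-adjusted Mueller-Hinton II broth with 1% IsoVitaleX, with test compound typically at 200–0.1 μg/mL, and incubated overnight at 37 °C. Wells were mixed, serially diluted 10-fold in DPBS and plated on Mueller-Hinton plus 1% IsoVitaleX agar. Colonies were counted after 2 d at 37 °C.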

[15] = biological target: CYP2C19 (Homo sapiens, UniProt P33261); experiment: Human cytochrome P450 inhibition assay, 2C19; type: in vitro ADME; settings: human liver microsomes, 0 – 50 μM
[16] = tested on: Staphylococcus aureus; experiment: MIC assay, S. aureus; type: cell-based
[17] = tested on: Pseudomonas aeruginosa; experiment: MIC assay, P. aeruginosa; type: cell-based
[18] = tested on: E. faecium; settings: cited from earlier work

Chain of CYP2D6 (P10635 whole entry): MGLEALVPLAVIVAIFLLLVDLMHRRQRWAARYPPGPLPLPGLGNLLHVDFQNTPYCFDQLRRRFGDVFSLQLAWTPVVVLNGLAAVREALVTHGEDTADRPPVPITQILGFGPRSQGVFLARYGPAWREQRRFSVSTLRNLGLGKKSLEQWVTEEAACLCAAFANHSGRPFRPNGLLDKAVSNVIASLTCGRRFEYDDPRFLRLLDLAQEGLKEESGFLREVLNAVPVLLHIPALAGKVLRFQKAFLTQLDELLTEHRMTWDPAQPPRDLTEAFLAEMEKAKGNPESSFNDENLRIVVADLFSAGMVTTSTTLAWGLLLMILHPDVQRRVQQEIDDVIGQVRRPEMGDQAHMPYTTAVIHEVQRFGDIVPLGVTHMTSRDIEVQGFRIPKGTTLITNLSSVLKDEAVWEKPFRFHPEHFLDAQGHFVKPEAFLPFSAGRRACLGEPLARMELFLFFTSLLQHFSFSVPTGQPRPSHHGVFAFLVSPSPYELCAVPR
Chain of CYP2C19 (P33261 whole entry): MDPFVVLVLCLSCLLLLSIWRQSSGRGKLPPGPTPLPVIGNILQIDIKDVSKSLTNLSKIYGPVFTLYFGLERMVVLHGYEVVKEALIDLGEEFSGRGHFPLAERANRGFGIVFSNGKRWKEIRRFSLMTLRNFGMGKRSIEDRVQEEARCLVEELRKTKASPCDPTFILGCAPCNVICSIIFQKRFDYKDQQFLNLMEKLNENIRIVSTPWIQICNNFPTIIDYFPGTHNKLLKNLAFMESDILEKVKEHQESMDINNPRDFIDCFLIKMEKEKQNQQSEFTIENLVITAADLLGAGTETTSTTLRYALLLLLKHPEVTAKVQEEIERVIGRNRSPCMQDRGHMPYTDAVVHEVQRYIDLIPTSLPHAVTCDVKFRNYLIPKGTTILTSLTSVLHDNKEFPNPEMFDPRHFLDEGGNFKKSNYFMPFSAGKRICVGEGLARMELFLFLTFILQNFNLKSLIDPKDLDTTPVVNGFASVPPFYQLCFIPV
Chain of CYP3A4 (P08684 whole entry): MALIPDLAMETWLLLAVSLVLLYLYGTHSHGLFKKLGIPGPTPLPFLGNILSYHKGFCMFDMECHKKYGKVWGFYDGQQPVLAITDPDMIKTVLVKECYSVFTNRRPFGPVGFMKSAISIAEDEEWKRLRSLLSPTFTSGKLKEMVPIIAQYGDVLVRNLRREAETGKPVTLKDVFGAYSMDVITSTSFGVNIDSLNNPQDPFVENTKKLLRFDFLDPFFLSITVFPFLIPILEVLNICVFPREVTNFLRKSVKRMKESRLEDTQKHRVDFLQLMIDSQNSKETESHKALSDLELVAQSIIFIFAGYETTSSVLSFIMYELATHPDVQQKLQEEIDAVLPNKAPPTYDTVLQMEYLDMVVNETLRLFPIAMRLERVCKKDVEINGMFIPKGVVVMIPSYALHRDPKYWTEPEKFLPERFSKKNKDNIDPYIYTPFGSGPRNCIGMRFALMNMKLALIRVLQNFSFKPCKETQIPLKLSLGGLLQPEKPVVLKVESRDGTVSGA
Chain of CYP2C9 (P11712 whole entry): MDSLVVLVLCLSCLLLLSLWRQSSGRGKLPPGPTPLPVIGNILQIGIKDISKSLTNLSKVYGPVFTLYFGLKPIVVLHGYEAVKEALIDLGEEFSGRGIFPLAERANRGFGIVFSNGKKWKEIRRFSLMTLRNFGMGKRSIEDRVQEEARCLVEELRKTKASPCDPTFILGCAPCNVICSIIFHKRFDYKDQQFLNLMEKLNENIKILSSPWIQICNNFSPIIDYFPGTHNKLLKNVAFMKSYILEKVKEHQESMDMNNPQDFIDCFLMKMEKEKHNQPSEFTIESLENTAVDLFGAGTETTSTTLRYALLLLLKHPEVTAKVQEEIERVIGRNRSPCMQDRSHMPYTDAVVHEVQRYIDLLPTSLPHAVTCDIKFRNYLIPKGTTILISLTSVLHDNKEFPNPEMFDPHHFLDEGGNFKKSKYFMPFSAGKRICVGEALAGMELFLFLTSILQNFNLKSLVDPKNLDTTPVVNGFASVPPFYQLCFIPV

With `O=C(NNC(=O)c1cc2cc(Cl)cc(Cl)c2s1)c1ccc([N+](=O)[O-])o1` [Compound 22] the AUC(0-t) [1] was 43800 ng·h/mL.
`O=C(NNC(=O)c1cc2cc(C(F)(F)F)cc(Cl)c2s1)c1ccc([N+](=O)[O-])o1` [Compound 25] showed an AUC(0-t) [1] of 111000 ng·h/mL.
Compound `O=C(NNC(=O)c1cc2ccccc2s1)c1ccc([N+](=O)[O-])o1` [JSF-2827, N'-(benzo[b]thiophene-2-carbonyl)-5-nitrofuran-2-carbohydrazide] has an MIC [2] of 0.75 µM (≈ 0.248 µg/mL).
For `O=C(NNC(=O)c1sc2cc(Cl)ccc2c1Cl)c1ccc([N+](=O)[O-])o1` [JSF-3269], the “binding to mouse plasma” value [3] was 99.99%, the “exposure (AUC0-24h) dose proportionality” value ([4]; mice, 50, 150 and 300 mg/kg po) was “appeared to plateau between 150 and 300 mg/kg” and the dose tolerability ([4]; mice, doses up to the highest level tested of 300 mg/kg po) was “tolerated”. The “inhibition of human cytochrome P450 1A2” value [5] was “not a significant inhibitor”, the MIC [2] was 1.9 to 3.8 µM (≈ 0.76 to 1.52 µg/mL) and the “inhibition of human cytochrome P450 2D6” value [6] was “not a significant inhibitor”. The “binding to human plasma” value [7] was 99.3%, the MIC [8] was > 120 µM and the “inhibition of human cytochrome P450 3A4” value [9] was “not a significant inhibitor”. The MIC [10] was > 120 µM, the “inhibition of human cytochrome P450 2C9” value [11] was “not a significant inhibitor” and the MIC [12] was “the same MIC as versus the NCTC 7171 strain”. For the same compound, the “intracellular release of NO• (nitrite in supernatant)” value [13] was “no evidence was found to support the intracellular release of NO•”, the MBC [14] was 7.7 to 15 µM (≈ 3.08 to 6 µg/mL) and the “inhibition of human cytochrome P450 2C19” value [15] was “not a significant inhibitor”. For the same compound, the MIC [16] was 16 µM (≈ 6.4 µg/mL) and the MIC [17] was > 120 µM.
For `O=C1CN(/N=C/c2ccc([N+](=O)[O-])o2)C(=O)N1` [nitrofurantoin], the “in vitro efficacy versus E. faecium” value [18] is listed as “limited in vitro efficacy”.
